Diaph act CS: compounds boosting diaphorase resazurin reduction – biochemical, uHTS, resorufin fluorescence, counter-screen for diaphorase-coupled primary assays, primary screen; 190,000 tested, 0.005% active; Diaphorase/resazurin coupled assay, 16 min; stronger effect = higher value; 1 = vehicle wells, 0 = NADH-free wells; AID 1229, 2008; activation factor at 20 µM;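 active = diaphorase activity raised at least twofold by the compound at 20 µM; inactive = activation factor below 2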
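Test system: Clostridium kluyveri diaphorase, purified enzyme; input: enzyme 0.07 U/mL final; buffer or medium: 50 mM HEPES pH 7.4 with 4.542 mM MgCl2, 0.005% Tween 20; also added: 0.114 mM NADH and 0.1 mM resazurin, final amounts; schedule: 16 min enzyme reaction, ambient temperature; technique: fluorescence of resorufin, 544 nm excitation, 590 nm emission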
FLuc act counter: FLuc activators, initial screening, artefact control for FLuc-dependent activation tests, biochemical, ATPlite luminescence | ATPlite luciferase biochemical, 10 min; 0 = ATP-free wells, 1 = DMSO control | activation factor at 10 µM | Luciferin 4-monooxygenase (Photinus pyralis), P08659 | 200,000 tested, under 10 active;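 active = luciferase activation factor, scaled between plate controls, of at least 2 with compound at 10 µM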
Target sequence (P08659 whole entry, looked up): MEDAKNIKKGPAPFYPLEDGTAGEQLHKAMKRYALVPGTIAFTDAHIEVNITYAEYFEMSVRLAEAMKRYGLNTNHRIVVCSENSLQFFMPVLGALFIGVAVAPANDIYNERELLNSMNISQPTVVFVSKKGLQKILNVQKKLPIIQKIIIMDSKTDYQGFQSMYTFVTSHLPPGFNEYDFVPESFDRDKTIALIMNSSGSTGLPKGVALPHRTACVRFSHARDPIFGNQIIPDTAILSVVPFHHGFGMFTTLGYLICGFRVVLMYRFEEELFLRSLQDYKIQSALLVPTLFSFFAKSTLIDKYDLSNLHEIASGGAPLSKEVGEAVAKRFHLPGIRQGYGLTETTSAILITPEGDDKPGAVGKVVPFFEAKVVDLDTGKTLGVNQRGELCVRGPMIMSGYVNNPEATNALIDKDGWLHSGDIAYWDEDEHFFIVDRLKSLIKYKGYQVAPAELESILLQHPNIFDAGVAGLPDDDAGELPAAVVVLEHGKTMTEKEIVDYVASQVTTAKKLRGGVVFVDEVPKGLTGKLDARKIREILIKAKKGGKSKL
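Assay system: Luciferase/luciferin reagent mix; Medium: PBS as buffer for the ATP substrate; Dosing: test compounds dosed from 2 mM stocks in 100% DMSO; Times: 10 min, room temperature; Signal: luminescence from luciferase reaction; Read-out: luciferase activation; Controls: No-ATP low control, compound-free enzyme-plus-ATP high control.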
FLuc inh counter: firefly luciferase enzyme inhibitors, primary screen, artefact control for luciferase-based inhibitor screens, biochemical, luminescence, ATPLite; Luciferin 4-monooxygenase (Photinus pyralis), P08659; 10 min; inhibition, % at 10 µM; 200,000 tested, 1.5% active; AID 1006, 2008;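 active = inhibition above about 50% when tested at 10 µM, limit read from the data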
Diaphorase inh: diaphorase inhibitors and chemical oxidizers, primary screen, counter-screen for diaphorase-coupled primary assays, biochemical, uHTS, resorufin fluorescence. diaphorase resazurin-to-resorufin fluorescence, NADH, 16 min; bacterial (C. kluyveri) enzyme, not human. inhibition, % at 20 µM. 190,000 tested, 0.69% active. AID 1217, 2008;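 active = primary screen inhibition at 20 µM above a set limit, cut at about 50% in these data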;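 note: plate controls were DMSO with full reaction for no effect and wells lacking NADH for full effect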
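Test system: Clostridium kluyveri diaphorase enzyme / Quantity: diaphorase at 0.14 U/mL in enzyme working solution / Incubation: 16-min room-temperature incubation before reading / Benchmarks: NADH-free wells as positive control, DMSO-only neutral wells / Signal: resorufin fluorescence 544/590 nm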
PMI act hi M6P: human PMI activators, high substrate, primary screen, biochemical, fluorescence intensity, near-saturating mannose 6-phosphate. Mannose-6-phosphate isomerase (Homo sapiens), P34949. coupled PMI enzyme assay, resazurin fluorescence, 20 min; stronger effect = higher value; 1 = untreated enzyme, 0 = substrate-free blank. 190,000 tested, 0.34% active. activation factor at 20 µM;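 active = activation factor of 2 or more at 20 µM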
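Material: human phosphomannose isomerase with PGI, G6PDH, diaphorase coupling enzymes / Reagent: Man-6-P substrate 1.0 mM / Dosing: single compound dose of 20 µM, 1% DMSO final / Incubation: enzyme reaction with compound 20 min at room temperature / Signal: resorufin fluorescence (Ex 544/Em 590 nm) from resazurin via diaphorase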
PMI act: activators of human PMI, primary screen, biochemical, fluorescence intensity, near-Km mannose 6-phosphate; AID 1214, 2008; activation factor at 20 µM; Mannose-6-phosphate isomerase (Homo sapiens), P34949; 190,000 tested, 0.005% active; purified human PMI, coupled resazurin fluorescence, 20 min; stronger effect = higher value; 1 = vehicle control, 0 substrate-free wells;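 active = activation factor of 2 or more at 20 µM, relative to plate controls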
The depositor's hits bear a star; . = no result shown. Shown are actives, neighbours in structure and some others; about 2.5% of the full set was active somewhere.

SMILES	Diaph act CS	FLuc act counter	FLuc inh counter	Diaphorase inh	PMI act hi M6P	PMI act
CCCOc1ccc2oc(=O)c3c(c2c1)CCCN3C(=O)CN(C)Cc1ccccc1	0.8	1	-4	20	0.9	0.9
CCCCn1c(SCC(=O)Nc2cc(C)on2)nc2ccccc2c1=O	1	1.1	-6	0	0.9	0.8
CCOc1cc(/C=C2\N=C(SC)SC2=O)cc([N+](=O)[O-])c1OC(C)=O	0.2	1	-5	81*	0.6	0.8
Cc1cc(-c2n[nH]c(=S)n2/N=C/c2cccc([N+](=O)[O-])c2)n[nH]1	0.4	1	4	62*	1	0.9
N/C(=N\OC(=O)c1ccc(Br)cc1)c1ccncc1	1	0.3	68*	0	1.1	1.2
COC(=O)N/N=C/c1cc(C)n(-c2ccccc2)c1C	1	0.5	52*	0	0.9	1
N=C1SCC(=O)N1c1ncc(Cc2ccc(F)cc2)s1	.	1	-3	.	.	.
Cc1cc(Br)c2nc3c(c(C(=O)O)c2c1)CCCCC3	0.9	1.1	-7	14	1.1	1.1
O=[N+]([O-])C1=CC=C2C(=NC3(CCCCC3)N2O)C1=NCCO	0.2	0.9	7	76*	0.3	0.2
CC(NC(=O)c1sc2ccccc2c1Cl)C1CCCO1 (configuration not stated)	0.8	0.4	63*	20	1	0.9
CCN(CC)c1ccc2cc(-c3nc4ccccc4n3C)c(=O)oc2c1	0.9	0.8	24	8	1	1
O=C(Nc1ccccc1-c1ccccc1)c1cc(C(F)(F)F)cc(C(F)(F)F)c1	0.9	1.1	-6	10	1	1
CCS(=O)(=O)C1=NN2C(=N)/C(=C\c3ccc(SCc4ccco4)o3)C(=O)N=C2S1	0.4	1	2	57*	1.1	1.3
CCC(C)(C)n1nnnc1C(c1cc2cc(C)cc(C)c2[nH]c1=O)N1CCN(Cc2ccc3c(c2)OCO3)CC1 (configuration not stated)	0.8	1	-4	22	0.9	0.9
COc1cc(OC)cc(C(=O)NCc2cc(C)nc3ccccc23)c1	0.2	1	-4	76*	1	0.9
c1c2c(cc3sc(N4CCOCC4)nc13)OCO2	1	0.4	56*	-4	1	0.9
Nc1c(C(=O)O)sc2nc(-c3ccccc3)c3c(c12)CCCC3	0.9	1	3	15	2.2*	1.5
O=c1c2ccccc2oc2nc3ccn(Cc4ccncc4)c(=O)c3cc12	0.8	1	-3	18	0.9	0.9
CC(=O)c1cn(Cc2ccccc2)c(=O)n(Cc2ccc(F)cc2)c1=O	0.8	0.2	79*	16	0.8	1
Cc1cc(C)c(NC(=O)COC(=O)c2cccc3c2C(=O)c2ccccc2C3=O)c(C)c1	0.8	1.1	-7	22	0.7	0.9
O=[N+]([O-])c1cc2c(cc1/C=N/n1c(-c3ccccn3)n[nH]c1=S)OCO2	0.5	0.9	6	47	0.7	0.6
CCOC(=O)c1cc2c(=O)n3cccc(C)c3nc2n(Cc2ccco2)c1=NC(=O)c1cccnc1	0.7	1	2	31	1.2	1
COC(=O)C(NNc1ccccc1)(NC(=O)c1ccccc1F)C(F)(F)F (configuration not stated)	0.9	1.1	-9	8	2.3*	1.5
Nc1nc(-c2cccnc2)nc2sc3c(c12)CCCC3	0.7	0.2	85*	28	1	0.9
N/C(=N\OC(=O)/C=C/c1ccccc1Cl)c1ccccn1	0.9	0.3	74*	14	1.5	1.4
SMILES	Diaph act CS	FLuc act counter	FLuc inh counter	Diaphorase inh	PMI act hi M6P	PMI act
CCOC(=O)COc1cc2oc(=O)cc(C)c2cc1[N+](=O)[O-]	1	1.1	-5	2	0.9	1
COc1ccc2cc(C(c3nnnn3C(C)(C)C)N3CCc4ccccc4C3)c(=O)[nH]c2c1 (configuration not stated)	0.5	1.1	-9	52*	1.5	1
CN(CC(=O)Nc1ccccc1-c1ccccc1)Cc1ccccc1Cl	0.7	1.1	-5	29	0.8	0.8
CCOC(=O)c1c(NC(=O)C2C3C=CC(C3)C2C(=O)O)sc2c1CCC(CC)C2 (configuration not stated)	0.8	1	0	16	0.9	0.9
O=C(Nc1ccc(-c2nc3cccnc3s2)cc1)C1CCCO1 (configuration not stated)	0.9	0.1	91*	6	1	1
Cn1c(=S)n(C)c2ccccc21	1	1	3	-2	1	1
CCCSc1nc2cc(C)c(C)cc2n1CC(C)O (configuration not stated)	0.9	1	5	9	2.3*	1.6
COc1ccccc1NC(=O)NCc1ccccc1F	0.9	0.7	26	12	1.1	1
CCC(C)NC(=O)c1cc2cc3ccc(OC)cc3nc2s1 (configuration not stated)	1.1	0.4	59*	-6	1.1	1.1
O=C(O)CCCNC(=O)OCc1ccccc1	0.9	1	-1	10	1.1	1
Cc1c(-c2ccc(Br)cc2)nc2ccccn12	0.8	0.5	46	24	1.2	1.1
Cc1nc2sc(C(N)=O)c(N)c2c(C)c1CC(=O)c1ccccc1	1	0.8	20	-1	2*	1.7
CCn1c(COc2cccc(C)c2)nc2ccccc21	0.9	1	2	15	0.9	0.9
c1csc(-c2ccnc3ncnn23)c1	0.9	1	0	15	1	1.1
COc1ccc(NC(=O)c2ccccn2)cc1OC	0.9	0.8	21	14	0.7	0.9
Cc1nc(SCC(=O)NC(=O)NC2CCCCC2)nc(C)c1C	1	1.1	-8	5	1	1.1
CC1(C)CC(=O)c2sc(NC(=O)c3ccco3)nc2C1	0.9	0.3	74*	12	1	1
Cc1cc(C)n(-c2nnc(N3CCN(c4ccc(F)cc4)CC3)nn2)n1	0.5	1	2	53*	0.4	0.1
O=C(NCc1ccco1)C(c1ccc(F)cc1)N(CC1CCCO1)C(=O)Cn1nnc2ccccc21 (configuration not stated)	0.9	1	0	8	0.9	0.9

Screens: PubChem, Sanford-Burnham Center for Chemical Genomics
